# “And” between values parts separate entries of the source, which are not always exact repeats. Identical values can stand only once. Inconclusive results are not listed. The source made the active and inactive calls.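 How the source made its calls: active means viability under 80% at one or more tested concentrations, counted as toxic; inconclusive means replicate runs disagree on the viability criterion; inactive means viability at or above 80% at every dose.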
# What was measured:
# [1] = tested on: Vero E6 viability, CellTiter-Glo luminescence, 72 h; experiment: Vero E6 cell cytotoxicity, dose response, cytotoxicity control for PfM18AAP inhibitor project, set 3 (AID 624205)
# Outline: (§1)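 Material: Vero E6 cells. Quantity: 3000 cells per well. Doses: 2-fold compound dilution series. Schedule: 72 h compound exposure at 37 °C with 5% CO2. Detection: CellTiter-Glo luminescence. Read-out basis: % viability versus vehicle wells, CC50 from 4-parameter fit bounded 0–100. Control set: DMSO vehicle wells.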
# [2] = as above; conditions: Vero E6 viability, CellTiter-Glo luminescence, 72 h; at 50 µM (top of the series)
# Outline: as §1
SMILES,CC50 [1],viability [2]
COc1ccc(CCCN(C)c2c3ccccc3nc3ccccc23)cc1OC,9.23 µM,
COc1ccc(C2CCN(c3ccnc4ccccc34)CC2)cc1OC,23.7 µM,
CC(Cc1ccc(O)c(O)c1)Nc1ccnc2ccccc12 (stereo not given),,83.9% (inactive)
CN(CCc1ccc(O)c(O)c1)c1ccnc2c(F)cccc12,,86% (inactive)
COc1cc(Br)c(CCNc2c3c(nc4ccccc24)CCCC3)cc1OC,20.1 µM,
COc1ccc(CCNC(=O)c2cc(C)ccc2N)cc1OC,,95.6% (inactive)
COc1cc(Br)c(CCNc2ccnc3ccccc23)cc1OC,15.9 µM,
CN(CCCc1ccc(O)c(O)c1)c1ccnc2ccccc12,,88.4% (inactive)
CN(CCCc1ccc(O)c(O)c1)c1c2ccccc2nc2ccccc12,21.9 µM,
Oc1ccc(CCCNc2c3c(nc4ccccc24)CCCC3)cc1O,,92.3% (inactive)
Cc1cc(N(C)CCc2ccc(O)c(O)c2)c2ccccc2n1,,89.8% (inactive)
CN(CCc1ccc(O)c(O)c1)c1ncnc2ccccc12,,95.4% (inactive)
CCOc1ccc2nccc(N(C)CCc3ccc(OC)c(OC)c3)c2c1,41 µM,
COc1ccc(CCN(C)c2c3ccccc3nc3ccccc23)cc1OC,12.9 µM and 9.77 µM,
Cc1cccc2c(NCCc3ccc(O)c(O)c3)ccnc12,,95.1% (inactive)
CCN(CCc1ccc(O)c(O)c1)c1c2ccccc2nc2ccccc12,34.6 µM,
Oc1cccc(CCNc2ccnc3ccccc23)c1O,,93.2% (inactive)
COc1ccc(CCN(C)c2cc(C)nc3ccccc23)cc1OC,,80.7% (inactive)
COc1cc(Br)c(CCNc2c3ccccc3nc3ccccc23)cc1OC,5.03 µM,
CCN(CCc1ccc(OC)c(OC)c1)c1c2ccccc2nc2ccccc12,15.4 µM,
CCN(CC)Cc1cc(Nc2ccnc3cc(Cl)ccc23)ccc1O,40.1 µM,
CC(C)(CNc1ccnc2ccccc12)c1ccc(O)c(O)c1,15 µM,
Nc1c2ccccc2nc2ccccc12,10.3 µM,
COc1ccc(CCN(C)c2ncnc3ccccc23)cc1OC,,85.7% (inactive)
COc1ccc(CCNc2ccnc3cc(Cl)ccc23)cc1OC,41.6 µM,
